Laboratory results taken from ChEMBL document CHEMBL4610063, “Mangiferin: A promising natural xanthone from Mangifera indica for the control of acyclovir - resistant herpes simplex virus 1 infection” (Bioorg Med Chem, 2020).
Values after ≈ are worked out from the molar mass of the structure shown. Active and inactive are the calls of the source. The rule behind the calls is not given here.

Assays:
[1] = tested on: Human alphaherpesvirus 1; experiment: Antiviral activity against ACV-resistant Herpes simplex virus 1 AR-29 infected in African green monkey Vero cells assessed as inhibition of viral infection at 25 ug/ml measured after 72 hrs by crystal violet staining based plaque reduction assay relative to control; format: functional; conditions: Human alphaherpesvirus 1, AR-29, Vero
Summary of the method: (§1)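 Plaque reduction in Vero cells. Mangiferin at 3.12, 6.25, 12.5 or 25 μg/mL is added at infection (0 h) with HSV-1 (10^5 PFU/mL). Agarose overlay with 25 mM MgCl2, 72 h at 37 °C/5% CO2, 20% formaldehyde fix, 0.5% crystal violet stain. %VI is taken against virus control. IC50 comes from linear regression of inhibition curves. Triplicate independent experiments.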

[2] = Toxicity in Balb/c mouse infected with ACV-resistant Herpes simplex virus 1 AR-29 assessed as effect on body weight at 0.7% w/w applied topically 5 times a day at 3 hrs interval for 10 days measured on day 10 post infection; conditions: in vivo, topical_or_ocular
[3] = tested on: Human alphaherpesvirus 1; experiment: Antiviral activity against ACV-resistant Herpes simplex virus 1 AR-29 infected in African green monkey Vero cells assessed as inhibition of viral infection at 3.12 ug/ml measured after 72 hrs by crystal violet staining based plaque reduction assay relative to control; format: functional; conditions: Human alphaherpesvirus 1, AR-29, Vero; summary of the method: as §1
[4] = tested on: Human alphaherpesvirus 1; experiment: Antiviral activity against ACV-sensitive Herpes simplex virus 1 KOS infected in African green monkey Vero cells assessed as inhibition of viral infection measured after 72 hrs by crystal violet staining based plaque reduction assay; format: functional, organism-based; conditions: Human alphaherpesvirus 1, strain KOS; summary of the method: as §1
[5] = tested on: Human alphaherpesvirus 1; experiment: Antiviral activity against ACV-sensitive Herpes simplex virus 1 KOS infected in female Balb/c mouse assessed as change in dermis thickness at 0.7% w/w applied topically 5 times a day at 3 hrs interval for 10 days measured on day 10 post infection by H and E staining based histological analysis; conditions: strain KOS
[6] = tested on: Human alphaherpesvirus 1; experiment: Antiviral activity against ACV-resistant Herpes simplex virus 1 AR-29 infected in female Balb/c mouse assessed as change in epidermis thickness at 0.7% w/w applied topically 5 times a day at 3 hrs interval for 10 days measured on day 10 post infection by H and E staining based histological analysis; format: functional, organism-based
[7] = tested on: Human alphaherpesvirus 1; experiment: Antiviral activity against ACV-sensitive Herpes simplex virus 1 KOS infected in male Balb/c mouse assessed as change in epidermis thickness at 0.7% w/w applied topically 5 times a day at 3 hrs interval for 10 days measured on day 10 post infection by H and E staining based histological analysis; conditions: strain KOS
[8] = tested on: Human alphaherpesvirus 1; experiment: Antiviral activity against ACV-resistant Herpes simplex virus 1 AR-29 infected in male Balb/c mouse assessed as reduction in ulcerated lesion at 0.7% w/w applied topically 5 times a day at 3 hrs interval for 10 days measured on day 5 post infection; format: functional, organism-based
Summary of the method: (§2)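 Balb/c mice, 5 weeks old, six per group. Right mid-flank depilated under i.p. anaesthesia, needle-scarified 24 h later and inoculated with 70 μL HSV-1 AR-29 (10^5 PFU/mL). Topical 0.7% w/w O/W emulsion or ACV cream (50 mg/g) starts 4 h post-infection, 5 times daily for 10 days. Lesions are scored daily.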

[9] = tested on: Human alphaherpesvirus 1; experiment: Antiviral activity against ACV-sensitive Herpes simplex virus 1 KOS infected in female Balb/c mouse assessed as change in epidermis thickness at 0.7% w/w applied topically 5 times a day at 3 hrs interval for 10 days measured on day 10 post infection by H and E staining based histological analysis; conditions: strain KOS
[10] = tested on: Human alphaherpesvirus 1; experiment: Antiviral activity against ACV-resistant Herpes simplex virus 1 AR-29 infected in African green monkey Vero cells assessed as inhibition of viral adsorption at 25 ug/mL preincubated for 30 mins and measured after 1 hr by plaque reduction assay relative to control; format: functional; conditions: Human alphaherpesvirus 1, AR-29, Vero
Summary of the method: (§3)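 Vero cells pre-chilled 30 min at 4 °C, then given mangiferin (3.12–25 μg/mL) together with HSV-1 AR-29 (10^5 PFU/mL) for 1 h adsorption at 4 °C. Plaque reduction assay follows: nutrient agarose overlay with 25 mM MgCl2, 72 h at 37 °C/5% CO2, formaldehyde fixation, crystal violet stain. %VI = [1 − PFU treated/PFU virus control] × 100.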

[11] = tested on: Human alphaherpesvirus 1; experiment: Antiviral activity against ACV-resistant Herpes simplex virus 1 AR-29 infected in African green monkey Vero cells assessed as suppression of viral replication by measuring reduction in ICP4 production at 12.5 ug/ml measured after 24 hrs by immunofluorescence assay relative to control; format: functional; design: scale not given: the % may be the effect or the level left
Summary of the method: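 Vero cells on coverslips, infected with HSV-1 AR-29 and given mangiferin (1.56–12.5 μg/mL) at 0 h. At 24 h they are acetone-fixed (−20 °C, 20 min) and blocked with 2% skim milk. Stained with mouse anti-ICP4 and FITC anti-mouse IgG. 100 cells per coverslip are scored by fluorescence microscopy, inhibition relative to infected untreated cells. Duplicate experiments.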

[12] = tested on: Human alphaherpesvirus 1; experiment: Antiviral activity against ACV-resistant Herpes simplex virus 1 AR-29 infected in African green monkey Vero cells assessed as inhibition of viral infection at 12.5 ug/ml measured after 72 hrs by crystal violet staining based plaque reduction assay relative to control; format: functional; conditions: Human alphaherpesvirus 1, AR-29, Vero; summary of the method: as §1
[13] = tested on: Human alphaherpesvirus 1; experiment: Antiviral activity against ACV-resistant Herpes simplex virus 1 AR-29 infected in male Balb/c mouse assessed as reduction in ulcerated lesion at 0.7% w/w applied topically 5 times a day at 3 hrs interval for 10 days measured on day 7 post infection; format: functional, organism-based; summary of the method: as §2
[14] = tested on: Human alphaherpesvirus 1; experiment: Antiviral activity against ACV-resistant Herpes simplex virus 1 AR-29 infected in male Balb/c mouse assessed as change in dermis thickness at 0.7% w/w applied topically 5 times a day at 3 hrs interval for 10 days measured on day 10 post infection by H and E staining based histological analysis; format: functional, organism-based
[15] = tested on: Human alphaherpesvirus 1; experiment: Antiviral activity against ACV-resistant Herpes simplex virus 1 AR-29 infected in African green monkey Vero cells assessed as inhibition of viral adsorption at 12.5 ug/mL preincubated for 30 mins and measured after 1 hr by plaque reduction assay relative to control; format: functional; conditions: Human alphaherpesvirus 1, AR-29, Vero; summary of the method: as §3
[16] = tested on: Human alphaherpesvirus 1; experiment: Antiviral activity against ACV-sensitive Herpes simplex virus 1 KOS infected in African green monkey Vero cells assessed as suppression of viral replication by measuring reduction in ICP4 production at 12.5 ug/ml measured after 24 hrs by immunofluorescence assay relative to control; format: functional, strain KOS; design: scale not given: the % may be the effect or the level left
Summary of the method: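 Vero cells on coverslips infected with HSV-1 KOS and given mangiferin 1.56–12.5 μg/mL at 0 h. At 24 h cells fixed in cold acetone, blocked with skim milk, stained with mouse anti-ICP4 and FITC anti-mouse IgG; 100 cells per coverslip scored by fluorescence microscopy. Inhibition relative to infected untreated cells; duplicate independent experiments.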

[17] = tested on: Human alphaherpesvirus 1; experiment: Antiviral activity against ACV-resistant Herpes simplex virus 1 AR-29 infected in African green monkey Vero cells assessed as inhibition of viral infection measured after 72 hrs by crystal violet staining based plaque reduction assay; format: functional, organism-based; conditions: Human alphaherpesvirus 1, AR-29, Vero; summary of the method: as §1
[18] = tested on: Human alphaherpesvirus 1; experiment: Antiviral activity against ACV-sensitive Herpes simplex virus 1 KOS infected in African green monkey Vero cells assessed as inhibition of viral adsorption at 25 ug/mL preincubated for 30 mins and measured after 1 hr by plaque reduction assay; format: functional, organism-based; conditions: strain KOS
Summary of the method: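 Vero cells pre-chilled 30 min at 4 °C, then given mangiferin (3.12–25 μg/mL) together with HSV-1 KOS (10^5 PFU/mL); 1 h adsorption at 4 °C, then plaque reduction: agarose/DMEM overlay with 25 mM MgCl2, 72 h at 37 °C, formaldehyde fixation, crystal violet stain. %VI = 1 − PFU treated/PFU virus control; triplicate independent experiments.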

O=c1c2cc(O)c(O)cc2oc2cc(O)c([C@@H]3O[C@H](CO)[C@@H](O)[C@H](O)[C@H]3O)c(O)c12 [MANGIFERIN]
inhibition at 25 µg/mL [1]: 100% | Activity [2]: Non-Toxic | inhibition at 3.12 µg/mL [3]: 57.6% | IC50 [4]: 3.5 µg/mL (≈ 8.29 µM) | Activity [5]: inactive | Activity [6]: inactive | Activity [7]: inactive | Activity [8]: Active | Activity [9]: inactive | inhibition at 25 µg/mL [10]: 74% | Activity [11]: 54.1% | inhibition at 12.5 µg/mL [12]: 100% | Activity [13]: Active | Activity [14]: inactive | inhibition at 12.5 µg/mL [15]: 71.3% | Activity [16]: 29.6% | IC50 [17]: 2.9 µg/mL (≈ 6.87 µM) | inhibition [18]: Active
